The source made the active and inactive calls. The calls are words filed in the database; no cut-off is given here.
Assays:
[1] = Metal chelating activity of the compound assessed as formation of Ca2+ complex by UV-vis spectrometry; type: physicochemical
K562 [2] = experiment: Selectivity index, ratio of IC50 for human MRC5 cells to IC50 for human K562 cells; type: functional
[3] = Metal chelating activity of the compound assessed as formation of Cr3+ complex by UV-vis spectrometry; type: physicochemical
HCT-116 [4] = experiment: Selectivity index, ratio of IC50 for human MRC5 cells to IC50 for human HCT116 cells; type: functional
Pseudomonas aeruginosa [5] = experiment: Antimicrobial activity against Pseudomonas aeruginosa CCM 395 up to 200 uM after 24 to 48 hrs by broth microdilution method; type: functional, organism-based
[6] = Cytostatic activity against human K562-TAX cells after 72 hrs by MTT assay; type: functional, cell-based
Procedure, shortened: (§1)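 Cells were seeded at 25,000–30,000 per well and pre-incubated for 24 h at 37°C in 5% CO2. Four-fold compound dilutions were added in duplicate and incubated for 72 h. MTT was added for 1–4 h, and formazan was dissolved in 10% aq SDS (pH 5.5) overnight at 37°C. OD was read at 540 nm. IC50 came from dose-response curves, mean ± SD of eight independent experiments.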

[7] = Cytostatic activity against human CEM-DNR cells after 72 hrs by MTT assay; type: functional, cell-based; procedure, shortened: as §1
[8] = Metal chelating activity of the compound assessed as formation of Fe2+ complex by UV-vis spectrometry; type: physicochemical
K562 [9] = experiment: Cytostatic activity against human K562 cells after 72 hrs by MTT assay; type: functional, cell-based; conditions: K562, 72 h; procedure, shortened: as §1
Escherichia coli [10] = experiment: Antimicrobial activity against Escherichia coli CCM 3954 up to 200 uM after 24 to 48 hrs by broth microdilution method; type: functional, organism-based
[11] = Metal chelating activity of the compound assessed as formation of Mn2+ complex by UV-vis spectrometry; type: physicochemical
HCT-116 [12] = experiment: Selectivity index, ratio of IC50 for human MRC5 cells to IC50 for human p53-/- HCT116 cells; type: functional
CCRF-CEM = experiment: Cytostatic activity against human CCRF-CEM cells after 72 hrs by MTT assay; type: functional, cell-based; procedure, shortened: as §1
BJ [13] = experiment: Selectivity index, ratio of IC50 for human BJ cells to IC50 for human CCRF-CEM cells; type: functional; conditions: pooled result: one value given for 2 cell lines, strains, targets or settings
[14] = Metal chelating activity of the compound assessed as formation of Mg2+ complex by UV-vis spectrometry; type: physicochemical
A549 [15] = experiment: Selectivity index, ratio of IC50 for human BJ cells to IC50 for human A549 cells; type: functional
Candida tropicalis = experiment: Antifungal activity against Candida tropicalis up to 200 uM after 24 to 48 hrs by broth microdilution method; type: functional, organism-based
Nucleic Acid [16] = experiment: Binding affinity to DNA (unknown origin) assessed as DNA intercalation by UV-visible spectrophotometry in presence of Co2+; type: nucleic-acid assay
BJ [17] = experiment: Selectivity index, ratio of IC50 for human BJ cells to IC50 for human HCT116 cells; type: functional
[18] = Cytostatic activity against human p53-/- HCT116 cells after 72 hrs by MTT assay; type: functional, cell-based; conditions: HCT-116, 72 h; procedure, shortened: as §1
Staphylococcus aureus [19] = experiment: Antimicrobial activity against methicillin-resistant Staphylococcus aureus MRSA 4591 up to 200 uM after 24 to 48 hrs by broth microdilution method; type: functional, organism-based
Nucleic Acid [20] = experiment: Binding affinity to DNA (unknown origin) assessed as DNA intercalation by UV-visible spectrophotometry in presence of Fe3+; type: nucleic-acid assay
Candida albicans = experiment: Antifungal activity against Candida albicans up to 200 uM after 24 to 48 hrs by broth microdilution method; type: functional, organism-based
Nucleic Acid [21] = experiment: Binding affinity to DNA (unknown origin) assessed as DNA intercalation by UV-visible spectrophotometry; type: nucleic-acid assay
[22] = Cytostatic activity against human HCT116 cells after 72 hrs by MTT assay; type: functional, cell-based; conditions: HCT-116, 72 h; procedure, shortened: as §1
MRC5 [23] = experiment: Cytostatic activity against human MRC5 cells after 72 hrs by MTT assay; type: ADME, cell-based; conditions: MRC5, 72 h; procedure, shortened: as §1
[24] = Metal chelating activity of the compound assessed as formation of Ni2+ complex by UV-vis spectrometry; type: physicochemical
CEM-DNR = experiment: Selectivity index, ratio of IC50 for human MRC5 cells to IC50 for human CEM-DNR cells; type: functional
Enterococcus faecalis = experiment: Antimicrobial activity against Enterococcus faecalis CCM 4224 up to 200 uM after 24 to 48 hrs by broth microdilution method; type: functional, organism-based
[25] = Metal chelating activity of the compound assessed as formation of Cu2+ complex by UV-vis spectrometry; type: physicochemical
[26] = Metal chelating activity of the compound assessed as formation of Zn2+ complex by UV-vis spectrometry; type: physicochemical
Nucleic Acid [27] = experiment: Binding affinity to DNA (unknown origin) assessed as DNA intercalation by UV-visible spectrophotometry in presence of Zn2+; type: nucleic-acid assay
A549 [28] = experiment: Cytostatic activity against human A549 cells after 72 hrs by MTT assay; type: functional, cell-based; conditions: A549, 72 h; procedure, shortened: as §1
[29] = Metal chelating activity of the compound assessed as formation of Co2+ complex by UV-vis spectrometry; type: physicochemical
Staphylococcus aureus [30] = experiment: Antimicrobial activity against Staphylococcus aureus CCM 3953 up to 200 uM after 24 to 48 hrs by broth microdilution method; type: functional, organism-based
BJ [31] = experiment: Selectivity index, ratio of IC50 for human BJ cells to IC50 for human CEM-DNR cells; type: functional
MRC5 [32] = experiment: Selectivity index, ratio of IC50 for human MRC5 cells to IC50 for human K562-TAX cells; type: functional
Nucleic Acid [33] = experiment: Binding affinity to DNA (unknown origin) assessed as DNA intercalation by UV-visible spectrophotometry in presence of Ni2+; type: nucleic-acid assay
BJ [34] = experiment: Cytostatic activity against human BJ cells after 72 hrs by MTT assay; type: ADME, cell-based; procedure, shortened: as §1
Candida parapsilosis = experiment: Antifungal activity against Candida parapsilosis up to 200 uM after 24 to 48 hrs by broth microdilution method; type: functional, organism-based
A549 [35] = experiment: Selectivity index, ratio of IC50 for human MRC5 cells to IC50 for human A549 cells; type: functional
[36] = Metal chelating activity of the compound assessed as formation of Fe3+ complex by UV-vis spectrometry; type: physicochemical
BJ [37] = experiment: Selectivity index, ratio of IC50 for human BJ cells to IC50 for human K562 cells; type: functional
Nucleic Acid [38] = experiment: Binding affinity to DNA (unknown origin) assessed as DNA intercalation by UV-visible spectrophotometry in presence of Cu2+; type: nucleic-acid assay
Pichia kudriavzevii = experiment: Antifungal activity against Candida crusei up to 200 uM after 24 to 48 hrs by broth microdilution method; type: functional, organism-based
[39] = tested on: Staphylococcus haemolyticus; experiment: Antimicrobial activity against methicillin-resistant Staphylococcus haemolyticus A1/16568 up to 200 uM after 24 to 48 hrs by broth microdilution method; type: functional, organism-based
Pseudomonas aeruginosa [40] = experiment: Antimicrobial activity against multidrug-resistant Pseudomonas aeruginosa A/16575 up to 200 uM after 24 to 48 hrs by broth microdilution method; type: functional, organism-based
BJ [41] = experiment: Selectivity index, ratio of IC50 for human BJ cells to IC50 for human K562-TAX cells; type: functional
BJ [42] = experiment: Selectivity index, ratio of IC50 for human BJ cells to IC50 for human p53-/- HCT116 cells; type: functional
Escherichia coli [43] = experiment: Antimicrobial activity against multidrug-resistant Escherichia coli C/16702 up to 200 uM after 24 to 48 hrs by broth microdilution method; type: functional, organism-based

## O=C(N/N=C/c1cc(Cl)ccc1O)c1ccc2c3c(ccc2c1)N1Cc2c(ccc4cc(C(=O)N/N=C/c5cc(Cl)ccc5O)ccc24)N(C3)C1
[1]
  Activity: Not Active
K562 [2]
  Ratio IC50: 1
[3]
  Activity: Not Active
HCT-116 [4]
  Ratio IC50: 1
Pseudomonas aeruginosa [5]
  Activity: inactive
[6]
  IC50: > 100 µM
[7]
  IC50: > 100 µM
[8]
  Activity: Not Active
K562 [9]
  IC50: > 100 µM
Escherichia coli [10]
  Activity: inactive
[11]
  Activity: Not Active
HCT-116 [12]
  Ratio IC50: 1
CCRF-CEM
  IC50: 42.1 µM
BJ [13]
  Ratio IC50: 2.4
[14]
  Activity: Not Active
A549 [15]
  Ratio IC50: 1
Candida tropicalis
  Activity: inactive
Nucleic Acid [16]
  Activity: Active
BJ [17]
  Ratio IC50: 1
[18]
  IC50: > 100 µM
Staphylococcus aureus [19]
  Activity: inactive
Nucleic Acid [20]
  Activity: Active
Candida albicans
  Activity: inactive
Nucleic Acid [21]
  Activity: inactive
[22]
  IC50: > 100 µM
MRC5 [23]
  IC50: > 100 µM
[24]
  Activity: Active
CEM-DNR
  Ratio IC50: 1
Enterococcus faecalis
  Activity: inactive
[25]
  Activity: Active
[26]
  Activity: Active
Nucleic Acid [27]
  Activity: Active
A549 [28]
  IC50: > 100 µM
[29]
  Activity: Active
Staphylococcus aureus [30]
  Activity: inactive
BJ [31]
  Ratio IC50: 1
MRC5 [32]
  Ratio IC50: 1
Nucleic Acid [33]
  Activity: Active
BJ [34]
  IC50: > 100 µM
Candida parapsilosis
  Activity: inactive
A549 [35]
  Ratio IC50: 1
[36]
  Activity: Active
BJ [37]
  Ratio IC50: 1
Nucleic Acid [38]
  Activity: Active
Pichia kudriavzevii
  Activity: inactive
[39]
  Activity: inactive
Pseudomonas aeruginosa [40]
  Activity: inactive
BJ [41]
  Ratio IC50: 1
BJ [42]
  Ratio IC50: 1
Escherichia coli [43]
  Activity: inactive
